Rows were chosen to be rich in hits. Some 1.8% of all compounds tested hit in one or more screens of this group.
SUMO HTRF inh – inhibitors of in vitro SUMOylation cascade, primary screen, biochemical, HTRF, uHTS | hit rate 0.36% among 290,000 | HTRF SUMOylation assay, SAE1/SAE2 + UBC9 | AID 2006, 2009 | SUMO-conjugating enzyme UBC9 (Homo sapiens), P63279 | inhibition, % at 35 µM; in the data active = inhibition above about 50%, passing the limit was not always enough; inconclusive = no clear call, values can overlap the other calls
core dimer inh – inhibitors of HCV core protein dimerization, primary screen, biochemical, TR-FRET, high-throughput. AID 1899, 2009. inhibition, % at 5 µM. TR-FRET GST/Flag-core106 dimerization, 1536-well. hit rate 0.33% among 300,000;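 active = inhibition above the mean of all tested compounds plus 3 SD, set per screening campaign, cut at about 45% in these data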
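System: GST/Flag-tagged HCV core106 proteins. Incubation: compound-protein-antibody incubation 4 h at 22.5 °C. Technique: HTRF with 340 nm excitation, 617/671 nm emission. Medium: KF-containing HEPES buffer, pH 7.45, DTT, CHAPS, BSA. Read-out: inhibition (%) from 671 over 617 nm ratio. Also added: Eu(K)-anti-GST 90 ng/mL plus XL665-anti-Flag 1 µg/mL.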
MLLE-PAM2 inh – inhibitors of PABP1 MLLE–PAM2 peptide binding, primary screen, biochemical, fluorescence polarization, FITC-PAM2, GST-MLLE; hit rate 0.36% among 360,000; Polyadenylate-binding protein 1 (Homo sapiens), P11940; inhibition, % at 20 µM; in the data active = inhibition above about 35%, passing the limit was not always enough;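 note: plate controls were DMSO wells with GST-MLLE for no effect and wells lacking GST-MLLE protein for full effect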
eIF4E-4G inh – eIF4E–eIF4G protein interaction inhibitors, primary screen, biochemical, uHTS, TR-FRET, eIF4GI fragment | TR-FRET eIF4E-eIF4GI(517-606) binding, 2 h | hit rate 0.37% among 220,000 | inhibition, % at 21.7 µM | Eukaryotic translation initiation factor 4E (Mus musculus) + Eukaryotic translation …;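 active = inhibition above about 30%, limit read from the data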;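 note: 0% = full FRET control wells and 100% = background wells lacking eIF4GI fragment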
eIF4H FP inh – human eIF4H binding inhibitors, primary screen, translation initiation inhibitor project, biochemical, uHTS, fluorescence polarization; Eukaryotic translation initiation factor 4H (Homo sapiens), Q15056; eIF4H fluorescence polarization binding assay; inhibition, % at 35 µM; hit rate 0.94% among 290,000;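 note: calls also rest on retests at 20 µM and on dose response follow-up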
PABP polyA inh – PABP poly(A) RNA binding inhibitors, primary screen, biochemical, fluorescence polarization, uHTS | Polyadenylate-binding protein 1 (Homo sapiens), P11940 | calls only at 35 µM | hit rate 1% among 290,000 | AID 2014, 2009;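 note: calls also rest on retests at 20 µM and on dose response follow-up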
Numbers without * were called inactive; i = inactive; ? = inconclusive; . = no result given; + = active, no number; [ ] = remark or other dose. Unless noted, the rule behind the calls is not given here.

SMILES	SUMO HTRF inh	core dimer inh	MLLE-PAM2 inh	eIF4E-4G inh	eIF4H FP inh	PABP polyA inh
O=C(NNc1ccc(Cl)cc1)c1sccc1Cl	16	-2	42*	1	-10	i
Cc1ccc(CSCC(=O)N/N=C/c2sccc2C)cc1	17	4	-4	8	1	i
O=c1[nH]c2cc3c(cc2cc1C(c1nnnn1Cc1ccccc1)N1CCCCCC1)OCCO3 (stereo not drawn)	24	4	-14	-100	130	+
Cc1onc(-c2ccccc2)c1C(=O)N1CCN(C/C=C/c2ccccc2)CC1	-4	0	11	-4	28*	+
O=C(CCNC(=O)Cn1ccc2ccccc2c1=O)NCc1ccccn1	-2	-1	-6	1	-5	i
N#C/C(=C(/O)COC(=O)c1ccc2c(c1)OCCO2)c1nc2ccccc2[nH]1	-20	58*	-36	-9	14	i
Cc1c(Cl)cccc1NC(=S)NCCc1ccc(S(N)(=O)=O)cc1	8	-2	42*	2	3	i
Cc1ccc(/C=C/C(=O)N2CCc3ccccc32)o1	30	63*	18	23	68	i
CCN(CC)c1ccc(/C=N/NC(=O)c2cccc(S(=O)(=O)Nc3ccccc3OC)c2)cc1	14	2	4	0	52*	i
Nc1cccn2c(-c3ccc(Cl)c(Cl)c3)cnc12	10	16	-49	0	95*	+
CC(=O)Nc1ccc(NC(=O)CCCc2ccccc2)cc1	13	7	5	.	-8	i
O=C1[C@H](Cc2ccccc2)NCC=CC[C@H](c2ccco2)N1Cc1ccccc1	.	.	-2	.	.	.
Cc1occc1-c1nnc(-c2cc([N+](=O)[O-])cc([N+](=O)[O-])c2)o1	5	49*	2	4	25	i
CCOC(=O)c1sc2nc3c(cc2c1N)COC(C)(CC)C3 (stereo not drawn)	-12	-1	14	1	2	i
Fc1ccc(CN2CC[C@H]3C=CCc4cccc(c43)C2)cc1	.	.	47*	.	.	.
CCCCc1ccc(NC(=S)NCCN2CCOCC2)cc1	6	10	-43	-1	-6	i
CCCN(CC(=O)Nc1ccc(C(C)=O)cc1)CC(=O)Nc1ccccc1C	-5	-5	-21	2	?	+
C(=Nc1ccccc1)c1ccc[nH]1	.	.	-6	.	.	.
CCC1(c2ccccc2)NC(=O)N(CC(=O)NCc2ccc(OC)cc2)C1=O (stereo not drawn)	7	-9	-10	.	-1	i
CCOc1ccc(/C=C/C(=O)Nc2ccccc2C(F)(F)F)cc1	20	2	2	-2	+	+
Cc1cccc(C(=O)NCC(=O)NCC2COc3ccccc3O2)c1 (stereo not drawn)	.	0	-5	.	.	.
O=C(Nc1ccc(S(=O)(=O)Nc2nccs2)cc1)c1ccc(N2C(=O)c3ccccc3C2=O)cc1	47	54*	-106	-14	?	?
CN(C)c1ccc(O)c2c1CC1CC3C(N(C)C)C(=O)C(C(N)=O)=C(O)[C@@]3(O)C(=O)C1=C2O (stereo partly drawn)	.	-3	10	.	.	.
CC(=O)Nc1ccc(S(=O)(=O)NC(C)C(=O)NC(C)c2ccccc2)cc1 (stereo not drawn)	-21	-5	49*	-1	0	i
Cc1cc(C)nc(SCC(=O)O)n1	22	-4	10	-4	-2	i
SMILES	SUMO HTRF inh	core dimer inh	MLLE-PAM2 inh	eIF4E-4G inh	eIF4H FP inh	PABP polyA inh
COc1ccc(CCNC(=O)c2cc(-c3ccco3)nc3ccccc23)cc1	15	65*	.	.	75*	+
CC1=NN(CCC#N)C(=O)/C1=C/c1ccc(N(C)C)cc1	-14	-3	-84	-2	77*	i
Cc1cc(OCCCCn2ccnc2)cc(C)c1Cl	20	1	7	-3	2	i
CC(C)CNS(=O)(=O)c1ccc(S(=O)(=O)N2CCC3(CC2)OCCO3)cc1	-10	0	6	-2	?	+
O=C(NC(=S)Nc1ncccn1)c1ccccc1Cl	10	5	41*	1	2	i
COc1ccc(C(=O)N2CCCC(c3cc(C(=O)NCc4ccc(F)cc4)no3)C2)cc1 (stereo not drawn)	.	.	-3	.	.	.
Cc1ccc(-n2c(N)c(C(N)=O)sc2=S)cc1	-15	-9	32	34*[fluorescence artefact?]	7	i
Cc1[nH]c2ccccc2c1C(=O)NS(=O)(=O)Nc1ccc(Cl)cc1	-1	3	-1	1	-3	i
S=c1nc2c(n[nH]1)c1ccccc1n2CCc1ccccc1	7	-7	39*	.	-10	i
COc1ccc(C2(c3ccc(OC)cc3)NC(=O)NC2=O)cc1	4	2	2	.	-3	i
CC(C)C(=O)Nc1ccc(NC(=S)NC(=O)c2ccc([N+](=O)[O-])cc2)cc1	-2	0	42*	2	-9	i
COc1ccccc1C(=O)NC(=O)COC(=O)c1cc[n+]([O-])cc1	.	-1	-11	.	.	.
O=C(NC(=S)Nc1ccc(N2CCOCC2)cc1)c1ccc(Cl)cc1	9	2	30	-1	-1	i
COC(=O)C1=C(C)N(Cc2ccccc2)C(=NCCCCO)N[C@H]1c1ccccc1	-4	3	.	.	28	+
CC(C)(C)Cc1nnc(NC(=O)Cc2cccs2)s1	20	51*	-1	25	22	i
CC1C2(C)OCC(C#N)(C(=N)O2)C1(C#N)C#N (stereo not drawn)	11	-3	.	4	63*	+
O=C(Nc1ccc2nc([C@H]3C[C@H](O)[C@@H](CO)O3)[nH]c2c1)NC(c1ccccc1)c1ccccc1	.	.	-7	.	.	.
CC1(Cc2cc(Cl)ccc2C(F)(F)F)C(=O)Nc2cc(-c3ccccc3Cl)ccc21 (stereo not drawn)	.	.	-9	.	.	.
O=C(Nc1cccc2cccc(NC(=O)c3ccco3)c12)c1ccco1	53	48*	9	10	84	i
CC1(c2nc3ccccc3[nH]2)CCC(=O)N1Cc1ccc(F)cc1 (stereo not drawn)	.	.	-1	.	.	.
O=[N+]([O-])c1ccc(C2Nc3cccc4cccc(c34)N2)cc1	54	-13	6	6	97*	+
O=C(Nc1ccc(S(=O)(=O)Nc2nccs2)cc1)c1ccc(F)cc1	3	12	-24	.	11	i

Assay outcomes: PubChem BioAssay, several laboratories
